From ChEMBL document CHEMBL2331552, “Identification of RO4597014, a Glucokinase Activator Studied in the Clinic for the Treatment of Type 2 Diabetes” (ACS Med Chem Lett, 2013)
Converted amounts (≈) assume the structure as drawn.

What was measured:
[1] = biological target: T1, Hexokinase-4 (Homo sapiens) (UniProt P35557); assay: Activation of glucokinase (unknown origin) using glucose as substrate assessed as stimulation concentration required to achieve 150% activity relative to control
T1 sequence (whole entry): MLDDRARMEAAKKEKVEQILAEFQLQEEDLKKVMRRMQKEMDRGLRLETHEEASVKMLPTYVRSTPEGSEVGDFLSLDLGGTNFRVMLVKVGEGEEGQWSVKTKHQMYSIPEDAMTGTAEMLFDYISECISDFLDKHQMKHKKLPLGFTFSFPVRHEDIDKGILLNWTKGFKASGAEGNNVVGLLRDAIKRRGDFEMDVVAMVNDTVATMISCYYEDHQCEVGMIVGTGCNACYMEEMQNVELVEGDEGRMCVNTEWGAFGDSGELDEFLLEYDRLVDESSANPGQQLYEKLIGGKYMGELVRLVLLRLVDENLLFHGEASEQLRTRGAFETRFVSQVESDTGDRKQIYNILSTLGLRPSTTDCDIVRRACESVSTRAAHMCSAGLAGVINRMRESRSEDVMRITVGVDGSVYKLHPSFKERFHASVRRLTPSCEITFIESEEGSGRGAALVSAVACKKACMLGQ
Procedure, shortened: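 Read-out is the compound concentration giving GK activity 150% of control (SC1.5). Values are means of at least three independent assays. Assay CV averaged 15%.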

Mus musculus [2] = assay: Antidiabetic activity in C57Bl/6J mouse assessed as change in blood glucose level at 50 mg/kg, po after 4 hrs relative to vehicle-treated control; format: functional
Procedure, shortened: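 C57Bl/6J mice, 2 months old, n = 6 per group, fasted 2 h, received 50 mg/kg orally or vehicle. Blood was sampled at 2, 4, 6 and 8 h after dosing. The recorded value is % blood glucose change versus vehicle at 4 h.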

hERG (KCNH2) = hERG (KCNH2) (Homo sapiens, UniProt Q12809); assay: Inhibition of human ERG channel at 10 uM by patch clamp method
[3] = Lipophilicity, log D of the compound at pH 7.4; format: physicochemical; settings: buffer
[4] = biological target: T1, Hexokinase-4 (Homo sapiens); assay: Activation of human recombinant glucokinase using glucose as substrate
Procedure, shortened: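 Recombinant human GK was run across a range of glucose concentrations with varied activator levels. Vmax and the glucose SC0.5 (concentration reaching half Vmax) were derived.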

[5] = Cmax in C57Bl/6J mouse at 30 mg/kg, po; format: ADME, organism-based; set-up: dose 30 mg/kg, route oral; settings: in vivo
[6] = Solubility of the compound at pH 7.4; format: physicochemical; settings: buffer
[7] = Volume of distribution at steady state in dog at 10 mg/kg, iv; format: ADME, organism-based, Canis lupus familiaris; set-up: dose 10 mg/kg, route intravenous; settings: in vivo, read-out: Vdss
[8] = Volume of distribution at steady state in C57Bl/6J mouse at 10 mg/kg, iv; format: ADME, organism-based; set-up: dose 10 mg/kg, route intravenous; settings: in vivo, read-out: Vdss
[9] = Oral bioavailability in C57Bl/6J mouse at 30 mg/kg; format: ADME, organism-based; settings: in vivo
[10] = Oral bioavailability in dog at 30 mg/kg; format: ADME, organism-based, Canis lupus familiaris; settings: in vivo
[11] = Inhibition of cytochrome P450 (unknown origin); format: ADME, Homo sapiens
Procedure, shortened: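 IC50 was measured against 7 CYP isoforms.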

[12] = Fraction unbound in human plasma; format: ADME, cell-free
[13] = Metabolic stability in human hepatocytes after 3 hrs by LC-MS/MS analysis; format: ADME, cell-based, Hepatocyte; settings: read-out: Stability
[14] = Tmax in dog at 30 mg/kg, po; format: ADME, organism-based, Canis lupus familiaris; set-up: dose 30 mg/kg, route oral; settings: in vivo
Mus musculus [15] = assay: Antidiabetic activity in diet induced obese C57Bl/6J mouse assessed as reduction in blood glucose level at 15 mg/kg, po after 2 to 4 hrs; format: functional; set-up: scale not given: the % may be the effect or the level left
Procedure, shortened: (§1)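 Diet-induced obese C57Bl/6J mice were used: 6 months old, on high-fat diet for 4 months, n = 9 per dose. Oral doses were 7.5, 15 and 30 mg/kg. Basal blood glucose lowering was read at 2 and 4 h post-dose.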

[16] = Clearance in dog at 10 mg/kg, iv; format: ADME, organism-based, Canis lupus familiaris; set-up: dose 10 mg/kg, route intravenous; settings: in vivo
Liver microsomes = assay: Covalent binding to human liver microsomes after 30 mins in presence of NADPH per mg of protein; format: ADME, Microsome; settings: 0.5 h
Procedure, shortened: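 Covalent binding to human liver microsomes was measured with NADPH over 30 min. It is expressed per mg protein.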

[17] = Clearance in C57Bl/6J mouse at 10 mg/kg, iv; format: ADME, organism-based; set-up: dose 10 mg/kg, route intravenous; settings: in vivo
[18] = AUC (0 to infinity) in C57Bl/6J mouse at 30 mg/kg, po; format: ADME, organism-based; set-up: time infinity, dose 30 mg/kg, route oral; settings: plasma
[19] = Dissociation constant, pKa of the compound; format: physicochemical
Mus musculus [20] = assay: Antidiabetic activity in diet induced obese C57Bl/6J mouse assessed as reduction in blood glucose level at 30 mg/kg, po after 2 to 4 hrs; format: functional; set-up: scale not given: the % may be the effect or the level left; procedure, shortened: as §1
[21] = AUC (0 to infinity) in dog at 30 mg/kg, po; format: ADME, organism-based, Canis lupus familiaris; set-up: time infinity, dose 30 mg/kg, route oral; settings: plasma
[22] = Tmax in C57Bl/6J mouse at 30 mg/kg, po; format: ADME, organism-based; set-up: dose 30 mg/kg, route oral; settings: in vivo
[23] = AUC (0 to infinity) in C57Bl/6J mouse at 10 mg/kg, iv; format: ADME, organism-based; set-up: time infinity, dose 10 mg/kg, route intravenous; settings: plasma
[24] = biological target: Voltage-gated inwardly rectifying potassium channel KCNH2 (Homo sapiens, UniProt Q12809); assay: Inhibition of human ERG channel
Procedure, shortened: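 hERG potassium channel current was measured by patch clamp at varied concentrations. IC50 was taken from the concentration-dependent inhibition.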

[25] = AUC (0 to infinity) in dog at 10 mg/kg, iv; format: ADME, organism-based, Canis lupus familiaris; set-up: time infinity, dose 10 mg/kg, route intravenous; settings: plasma
[26] = Cmax in dog at 30 mg/kg, po; format: ADME, organism-based, Canis lupus familiaris; set-up: dose 30 mg/kg, route oral; settings: in vivo
[27] = Apparent permeability of the compound across human Caco2 cells; format: ADME, cell-based; settings: Caco-2
Mus musculus [28] = assay: Antidiabetic activity in po dosed diet induced obese C57Bl/6J mouse assessed as lowering blood glucose level; format: functional, organism-based
Procedure, shortened: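 Diet-induced obese C57Bl/6J mice were used: 6 months old, 4 months on high-fat diet, n = 9 per dose. Oral doses were 7.5, 15 and 30 mg/kg, with glucose followed at 2 and 4 h post-dose. The dose giving 25% glucose lowering (ED25) was reported.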

Mus musculus [29] = assay: Antidiabetic activity in po dosed diet induced obese C57Bl/6J mouse assessed as reduction in blood glucose level after 2 to 4 hrs; format: functional; procedure, shortened: as §1

hERG (KCNH2), sequence (Q12809 whole entry): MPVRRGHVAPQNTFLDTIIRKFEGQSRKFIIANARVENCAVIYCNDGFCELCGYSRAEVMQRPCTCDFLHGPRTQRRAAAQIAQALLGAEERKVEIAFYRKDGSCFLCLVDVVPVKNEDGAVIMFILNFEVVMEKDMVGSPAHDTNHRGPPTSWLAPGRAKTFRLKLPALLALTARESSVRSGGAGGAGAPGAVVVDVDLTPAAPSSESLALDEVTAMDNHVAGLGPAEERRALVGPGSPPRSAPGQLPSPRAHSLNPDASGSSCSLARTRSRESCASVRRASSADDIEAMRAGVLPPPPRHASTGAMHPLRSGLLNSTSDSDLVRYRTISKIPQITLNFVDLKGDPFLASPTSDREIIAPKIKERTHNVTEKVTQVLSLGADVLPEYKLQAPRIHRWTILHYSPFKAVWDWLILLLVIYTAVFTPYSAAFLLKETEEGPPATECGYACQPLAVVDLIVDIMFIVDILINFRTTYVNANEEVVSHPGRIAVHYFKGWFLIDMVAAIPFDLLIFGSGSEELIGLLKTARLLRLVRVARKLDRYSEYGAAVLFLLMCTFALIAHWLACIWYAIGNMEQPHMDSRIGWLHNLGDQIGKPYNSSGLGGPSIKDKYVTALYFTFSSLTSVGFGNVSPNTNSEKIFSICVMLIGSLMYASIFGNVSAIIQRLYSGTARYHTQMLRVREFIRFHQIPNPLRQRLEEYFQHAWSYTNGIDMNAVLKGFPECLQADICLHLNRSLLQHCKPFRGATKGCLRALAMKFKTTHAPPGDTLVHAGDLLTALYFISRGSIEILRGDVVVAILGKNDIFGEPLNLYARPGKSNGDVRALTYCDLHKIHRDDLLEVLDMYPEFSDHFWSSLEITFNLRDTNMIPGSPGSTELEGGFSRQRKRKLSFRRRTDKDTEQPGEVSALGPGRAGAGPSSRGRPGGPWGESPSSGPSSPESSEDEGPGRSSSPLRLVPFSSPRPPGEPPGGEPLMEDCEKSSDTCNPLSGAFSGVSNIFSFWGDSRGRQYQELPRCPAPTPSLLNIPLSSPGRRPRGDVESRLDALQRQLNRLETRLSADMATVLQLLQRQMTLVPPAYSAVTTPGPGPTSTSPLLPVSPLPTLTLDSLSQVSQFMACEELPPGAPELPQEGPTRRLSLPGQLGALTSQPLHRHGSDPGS
Voltage-gated inwardly rectifying potassium channel KCNH2, sequence (Q12809 whole entry): as above

Work on `CS(=O)(=O)c1ccc([C@@H](CC2CCCC2)C(=O)Nc2cnccn2)cc1Cl` yielded an Activity [1] of 0.11 µM and an Activity (Mus musculus [2]) of -53%.
In the case of `CS(=O)(=O)c1ccc(C(CC2CCOC2)C(=O)Nc2cnccn2)cc1Cl` (stereo not given), the Activity [1] is reported as 3.6 µM.
With `CSc1cnc(NC(=O)[C@H](CC2CCCC2)c2ccc(S(C)(=O)=O)c(Cl)c2)cn1` the Activity [1] was 0.054 µM and the Activity (Mus musculus [2]) was -26%.
Compound `C/C(=N/O)c1cnc(NC(=O)[C@H](CC2CCCC2)c2ccc(S(C)(=O)=O)c(Cl)c2)cn1` has an inhibition at 10 µM (hERG (KCNH2)) of 73%, an Activity [1] of 0.059 µM and an Activity (Mus musculus [2]) of -43%.
For `CC(C)(O)[C@@H](O)c1cnc(NC(=O)[C@H](CC2CCCC2)c2ccc(S(C)(=O)=O)c(Cl)c2)cn1`, the Activity [1] was 0.31 µM and the Activity (Mus musculus [2]) was -44%.
With `COCC#Cc1cnc(NC(=O)[C@H](CC2CCCC2)c2ccc(S(C)(=O)=O)c(Cl)c2)cn1` the inhibition at 10 µM (hERG (KCNH2)) was 53%, the Activity [1] was 0.14 µM and the Activity (Mus musculus [2]) was -49%.
In the case of `CS(=O)(=O)c1ccc([C@@H](CC2CCCC2)C(=O)Nc2cnc(OC[C@H](O)CO)cn2)cc1Cl`, the Activity [1] is reported as 0.19 µM and the Activity (Mus musculus [2]) is reported as -38%.
Work on `C[S+]([O-])c1cnc(NC(=O)[C@H](CC2CCCC2)c2ccc(S(C)(=O)=O)c(Cl)c2)cn1` (stereo not given in full) yielded an inhibition at 10 µM (hERG (KCNH2)) of 27%, an Activity [1] of 0.4 µM and an Activity (Mus musculus [2]) of -26%.
In the case of `CS(=O)(=O)c1ccc([C@@H](CC2CCCC2)C(=O)Nc2cnc(C#CCO)cn2)cc1Cl`, the inhibition at 10 µM (hERG (KCNH2)) is reported as 46%, the Activity [1] is reported as 0.022 µM and the Activity (Mus musculus [2]) is reported as -46%.
Compound `CN(C)CC#Cc1cnc(NC(=O)[C@H](CC2CCCC2)c2ccc(S(C)(=O)=O)c(Cl)c2)cn1` has an inhibition at 10 µM (hERG (KCNH2)) of 86%, an Activity [1] of 0.11 µM and an Activity (Mus musculus [2]) of -46%.
Work on `CS(=O)(=O)c1ccc([C@@H](CC2CCCC2)C(=O)Nc2cnc(OC[C@@H](O)CO)cn2)cc1Cl` yielded an Activity [1] of 0.3 µM and an Activity (Mus musculus [2]) of -29%.
`CS(=O)(=O)c1ccc(C(CC2CCOCC2)C(=O)Nc2cnccn2)cc1Cl` (stereo not given) showed an inhibition at 10 µM (hERG (KCNH2)) of 8.1%, an Activity [1] of 1.4 µM and an Activity (Mus musculus [2]) of -5.6%.
For `CS(=O)(=O)c1ccc([C@@H](CC2CCCC2)C(=O)Nc2cnc([C@H](O)CO)cn2)cc1Cl`, the logD [3] was 2.7, the Activity [4] was “Dose-dependent effect” and the Cmax [5] was 1.31 µg/mL. For the same compound, the solubility [6] was 0.17 mg/mL (≈ 363 µM), the Vd [7] was 1.69 L/kg and the Vd [8] was 1.44 L/kg. The bioavailability [9] was 50.3%, the bioavailability [10] was 84% and the IC50 [11] was > 30 µM. It also gave a fraction unbound [12] of 0.1, a remaining at 3 h [13] of 95% and a Tmax [14] of 7.3 h. For the same compound, the Activity (Mus musculus [15]) was 32%, the clearance [16] was 0.48 L/h/kg and the Activity (Liver microsomes) was 33 pmol. For the same compound, the clearance [17] was 1.25 L/h/kg, the AUC(0-inf) [18] was 12.1 µg·h/mL and the pKa [19] was 11.4. It also gave an Activity (Mus musculus [20]) of 45%, an inhibition at 10 µM (hERG (KCNH2)) of 22% and an AUC(0-inf) [21] of 54.5 µg·h/mL. The Activity [1] was 0.26 µM, the Tmax [22] was 4 h and the AUC(0-inf) [23] was 8.01 µg·h/mL. The IC50 [24] was 70 µM, the AUC(0-inf) [25] was 21.6 µg·h/mL and the Activity (Mus musculus [2]) was -44%. For the same compound, the Cmax [26] was 3.79 µg/mL, the Papp [27] was 33.6 nm/s and the Activity (Mus musculus [28]) was “Dose-dependent effect”. The ED25 (Mus musculus [29]) was 10 mg/kg.
`CS(=O)(=O)c1ccc([C@@H](CC2CCCC2)C(=O)Nc2cnc(/C(N)=N\O)cn2)cc1Cl` gave an inhibition at 10 µM (hERG (KCNH2)) of 50%, an Activity [1] of 0.037 µM and an Activity (Mus musculus [2]) of -53%.
For `CS(=O)(=O)c1ccc([C@@H](CC2CCCC2)C(=O)Nc2cnc([C@@H](O)CO)cn2)cc1Cl`, the inhibition at 10 µM (hERG (KCNH2)) was 21%, the Activity [1] was 1.1 µM and the Activity (Mus musculus [2]) was -35%.
`CS(=O)(=O)c1ccc([C@@H](CC2CCCC2)C(=O)Nc2cnc(C(=O)NO)cn2)cc1Cl` gave an inhibition at 10 µM (hERG (KCNH2)) of 37%, an Activity [1] of 0.41 µM and an Activity (Mus musculus [2]) of -14%.
`CC(C)(O)C#Cc1cnc(NC(=O)[C@H](CC2CCCC2)c2ccc(S(C)(=O)=O)c(Cl)c2)cn1` gave an Activity [1] of 0.056 µM and an Activity (Mus musculus [2]) of -48%.
Compound `CS(=O)(=O)Cc1cnc(NC(=O)[C@H](CC2CCCC2)c2ccc(S(C)(=O)=O)c(Cl)c2)cn1` has an Activity [1] of 0.26 µM and an Activity (Mus musculus [2]) of -39%.
For `COc1cc(C(CC2CCCC2)C(=O)Nc2cnccn2)ccc1S(C)(=O)=O` (stereo not given), the inhibition at 10 µM (hERG (KCNH2)) was 36% and the Activity [1] was 1.9 µM.
With `CS(=O)(=O)c1ccc([C@@H](CC2CCCC2)C(=O)Nc2cnc(CCC3(O)CCOCC3)cn2)cc1Cl` the inhibition at 10 µM (hERG (KCNH2)) was 40%, the Activity [1] was 0.13 µM and the Activity (Mus musculus [2]) was -43%.
`CS(=O)(=O)c1ccc([C@@H](CC2CCCC2)C(=O)Nc2cnc(C#CC3(O)CCOCC3)cn2)cc1Cl` gave an Activity [1] of 0.075 µM and an Activity (Mus musculus [2]) of -45%.
